Results reported in the EternaBench riboswitch data.

Test system: MS2 coat protein
Experiment: apparent Kd, MS2 coat protein; higher = weaker binding; RNA-MaP array; tryptophan 2.4 mM where present
Summary of the method: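 The apparent Kd is the median of filtered binding-curve fits, one per cluster, to green signal normalised to red-channel RNA signal and control-cluster median Fmax. The clusters were on Illumina sequencing chips, and stalled E. coli RNA polymerase had transcribed the designs on them. Titration used SNAP-549-labelled MS2 coat protein from 0.7 or 1.5 nM, doubling to 3 µM, without and then with constant ligand, in 100 mM Tris-HCl pH 7.5, 80 mM KCl, 4 mM MgCl2, BSA, DTT, yeast tRNA and Tween-20.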

[1] = designed as: OFF switch for tryptophan, no ligand
[2] = ligand present: tryptophan, designed as: OFF switch for tryptophan
[3] = designed as: ON switch for tryptophan, no ligand
[4] = ligand present: tryptophan, designed as: ON switch for tryptophan

| Sequence | apparent Kd [1] | apparent Kd [2] | apparent Kd [3] | apparent Kd [4] |
| --- | --- | --- | --- | --- |
| UAACAUGAGGAUCACCCAUGUAUACUUAGUCGAGGACCGGUACGGCCGCCACUCGUACUUCAAGAUUUGGCGGAAAAUGUAUGUA | 12.5 nM | 15.1 nM | – | – |
| AAGGCACGAGACAUGAGGAUCACCCAUGUUCGAGGACCGGUACGGCCGCCACUCGGUGGACUCAUGGUAAAGCCGGUGAGCCAAA | – | – | 19.4 nM | 37.2 nM |
| CUACAUUUGUAGAAACCGGUCAACAAUAAUCGAGGACCGGUACGGCCGCCACUCGUAUAAUUUAUUACAUGAGGAUCACCCAUGU | – | – | 13.7 nM | 13.8 nM |
| GGGAGGGAGGCGGCCGCCACUGAUUUUCAUAUAUAUAUAACAUGAGGAUCACCCAUGUAGAUAUGCAGGACCGGGCCUUUUUUUU | – | – | 20.5 nM | 17.6 nM |
| GGUAUGUAUUCGGAAACGAAUGCAUACCAACGAGGACCGGUACGGCCGCCACUCGGCGGCGAUCAACAUGAGGAUCACCCAUGUA | 40.4 nM | 31 nM | – | – |
| AAAACAUGAGGAUCACCACAUGACAUGAGGCGAGGACCGGUACGGCCGCCACUCGACAUACAUGAGGAUCACCCAUGUUUGUUGU | 217 nM | 269 nM | – | – |
